Consider eight molecules from ChEMBL document CHEMBL5316281, “Trojan Horse Siderophore Conjugates Induce Pseudomonas aeruginosa Suicide and Qualify the TonB Protein as a Novel Antibiotic Target” (2023).

Calls of active or inactive are those of the source. No cut-off for these calls is given here. Where a SMILES comes first, the peptide text is derived from it. The star is where a group is joined. X1 = O=C(COCC(=O)*)NCCOCCOCCOCCOCCOCCOCCOCCOCCn1cc(CCCC(=O)Nc2c(CNC(=O)c3cccc(O)c3O)cc(CNC(=O)c3cccc(O)c3O)cc2CNC(=O)c2cccc(O)c2O)nn1

Assay [1] concerns Pseudomonas aeruginosa. The experiment in a line: Antimicrobial activity against Pseudomonas aeruginosa harboring deltapvdF-deltapchA mutant with PirA deletion assessed as reduction of bacterial growth at 10 uM by growth kinetic assay. It is filed as functional, organism-based. An outline of the steps: (§1)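 Overnight LB culture washed, regrown in CAA at 30 °C, washed, resuspended in CAA at OD600 0.02; fresh sterile-filtered aqueous compound added to 10 µM final; OD600 read in plate reader for 48 h at 30 °C with regular agitation.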

The test system of assay [2] is Pseudomonas aeruginosa. The experiment in a line: Antimicrobial activity against Pseudomonas aeruginosa harboring deltapvdF-deltapchA mutant assessed as increase in pfeA transcription level at 10 uM incubated for 8 hrs in presence of iron-depleted CAA medium by qRT-PCR analysis. In kind it is functional, organism-based. The procedure, abridged:
(§2)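 Cells grown in CAA medium for 8 h at 30 °C with vigorous shaking, with or without 10 μM compound; 2.5 x 10⁸ cells stabilized in two volumes RNAprotect; RNA processed per earlier protocol; RT-qPCR with primer efficiencies from serially diluted genomic DNA; double ΔCT analysis.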

The test system of assay [3] is Pseudomonas aeruginosa. The experiment in a line: Antimicrobial activity against Pseudomonas aeruginosa harboring deltapvdF-deltapchA mutant assessed as effect on pirA transcription level at 10 uM incubated for 8 hrs in presence of iron-depleted CAA medium by qRT-PCR analysis. It is filed as functional, organism-based. The procedure, abridged: as §2
Assay [4] deals with Pseudomonas aeruginosa. The experiment in a line: Antimicrobial activity against Pseudomonas aeruginosa harboring deltapvdF-deltapchA mutant assessed as decrease in fptA transcription level at 10 uM incubated for 8 hrs in presence of iron-depleted CAA medium by qRT-PCR analysis. In kind it is functional, organism-based. The procedure, abridged: as §2
Assay [5] has as its system Pseudomonas aeruginosa. The assay can be described thus: Antimicrobial activity against Pseudomonas aeruginosa harboring deltapvdF-deltapchA mutant with PfeA deletion assessed as reduction of bacterial growth at 10 uM by growth kinetic assay. It is filed as functional, organism-based. The procedure, abridged:
as §1

In assay [6] the test system is Pseudomonas aeruginosa. The assay can be described thus: Antimicrobial activity against Pseudomonas aeruginosa harboring deltapvdF-deltapchA mutant with PirA-PfeA dual deletion assessed as reduction of bacterial growth at 10 uM by growth kinetic assay. In kind it is functional, organism-based. The procedure, abridged: as §1
Assay [7] relates to Pseudomonas aeruginosa. The experiment in a line: Antimicrobial activity against Pseudomonas aeruginosa PAO1 assessed as inhibition of bacterial growth in presence of iron-depleted CAA medium. In kind it is functional, organism-based.
The test system of assay [8] is Pseudomonas aeruginosa. The assay can be described thus: Antimicrobial activity against Pseudomonas aeruginosa harboring deltapvdF-deltapchA mutant assessed as inhibition of bacterial growth by measuring minimal inhibitory concentration incubated for 48 hrs in presence of iron-depleted CAA medium. It is filed as functional.
In assay [9] the test system is Pseudomonas aeruginosa. The experiment in a line: Antimicrobial activity against Pseudomonas aeruginosa PAO1 assessed as fold increase in pfeA transcription level at 10 uM incubated for 8 hrs in presence of iron-depleted CAA medium by qRT-PCR analysis. It is filed as functional. An outline of the steps:
as §2

Assay [10] relates to Pseudomonas aeruginosa. The assay can be described thus: Antimicrobial activity against Pseudomonas aeruginosa harboring deltapvdF-deltapchA mutant assessed as inhibition of bacterial growth by measuring minimal inhibitory concentration incubated for 24 hrs in presence of iron-depleted CAA medium. In kind it is functional.

In the case of H-DSSVDLGATMITSNQLGTIK-NH2, the result with Pseudomonas aeruginosa [1], with Pseudomonas aeruginosa [2], with Pseudomonas aeruginosa [3], in the assay with Pseudomonas aeruginosa [5], in the assay on Pseudomonas aeruginosa [6] and with Pseudomonas aeruginosa [7] was inactive. Further, the outcome with Pseudomonas aeruginosa [4] was Active.

On to H-SLIRVSQDDLVQMSPSVISAARPK-NH2, for which the result in the assay with Pseudomonas aeruginosa [1], in the assay with Pseudomonas aeruginosa [2], with Pseudomonas aeruginosa [3], with Pseudomonas aeruginosa [5], in the assay on Pseudomonas aeruginosa [6] and in the assay with Pseudomonas aeruginosa [7] was inactive. Also, in the assay on Pseudomonas aeruginosa [4], the outcome was Active.

With `C#CCNC(=O)CN1CCN(CC(=O)NCCNC(=O)c2cccc(O)c2O)CCN(CC(=O)NCCNC(=O)c2cccc(O)c2O)CCN(CC(=O)NCCNC(=O)c2cccc(O)c2O)CC1`, the MIC with Pseudomonas aeruginosa [8] and in the assay with Pseudomonas aeruginosa [10] was 64 µM each time. For the same molecule, the result in the assay on Pseudomonas aeruginosa [1] and with Pseudomonas aeruginosa [4] was Active. Further, the outcome in the assay with Pseudomonas aeruginosa [3], in the assay on Pseudomonas aeruginosa [5] and in the assay with Pseudomonas aeruginosa [7] was inactive. For the same molecule, the “fold change (FC)” value in the assay with Pseudomonas aeruginosa [9] came out at 2.

`CC[C@H](C)[C@H](NC(=O)[C@@H](NC(=O)COCC(=O)NCCOCCOCCOCCOCCOCCOCCOCCOCCn1cc(CCCC(=O)Nc2c(CNC(=O)c3cccc(O)c3O)cc(CNC(=O)c3cccc(O)c3O)cc2CNC(=O)c2cccc(O)c2O)nn1)C(C)C)C(=O)N[C@@H](CCC(=O)O)C(=O)N[C@@H](CC(C)C)C(=O)NCC(=O)N[C@@H](CCC(=O)O)C(=O)N[C@@H](CCC(N)=O)C(=O)N[C@H](C(=O)N[C@H](C(=O)N[C@H](C(=O)N[C@@H](C)C(=O)N[C@H](C(=O)N[C@@H](C)C(=O)N[C@@H](CCC(N)=O)C(=O)N[C@@H](CCC(=O)O)C(=O)N[C@@H](CCC(=O)O)C(=O)N[C@H](C(=O)N[C@@H](CCCCN)C(=O)N[C@@H](CCC(N)=O)C(=O)N[C@@H](CCCCN)C(N)=O)[C@@H](C)O)[C@@H](C)O)C(C)C)C(C)C)[C@@H](C)O` (X1-VIELGEQTVVATAQEETKQK-NH2): the MIC in the assay with Pseudomonas aeruginosa [8] and in the assay with Pseudomonas aeruginosa [10] was > 64 µM each time. In addition, the result in the assay with Pseudomonas aeruginosa [1] and in the assay on Pseudomonas aeruginosa [7] was inactive. In addition, the result in the assay on Pseudomonas aeruginosa [5] and in the assay on Pseudomonas aeruginosa [6] was Active.

On to H-VIELGEQTVVATAQEETKQK-NH2, for which the result in the assay with Pseudomonas aeruginosa [1], in the assay on Pseudomonas aeruginosa [2], with Pseudomonas aeruginosa [3], in the assay on Pseudomonas aeruginosa [5], with Pseudomonas aeruginosa [6] and with Pseudomonas aeruginosa [7] was inactive. Also, in the assay with Pseudomonas aeruginosa [4], the result was Active.

For the molecule `CC[C@H](C)[C@H](NC(=O)[C@H](CCSC)NC(=O)[C@@H](NC(=O)[C@H](C)NC(=O)CNC(=O)[C@H](CC(C)C)NC(=O)[C@H](CC(=O)O)NC(=O)[C@@H](NC(=O)[C@H](CO)NC(=O)[C@H](CO)NC(=O)[C@@H](N)CC(=O)O)C(C)C)[C@@H](C)O)C(=O)N[C@H](C(=O)N[C@@H](CO)C(=O)N[C@@H](CC(N)=O)C(=O)N[C@@H](CCC(N)=O)C(=O)N[C@@H](CC(C)C)C(=O)NCC(=O)N[C@H](C(=O)N[C@H](C(=O)N[C@@H](CCCCNC(=O)COCC(=O)NCCOCCOCCOCCOCCOCCOCCOCCOCCn1cc(CCCC(=O)Nc2c(CNC(=O)c3cccc(O)c3O)cc(CNC(=O)c3cccc(O)c3O)cc2CNC(=O)c2cccc(O)c2O)nn1)C(N)=O)[C@@H](C)CC)[C@@H](C)O)[C@@H](C)O` (H-DSSVDLGATMITSNQLGTIK(X1)-NH2), the MIC in the assay with Pseudomonas aeruginosa [8] and in the assay on Pseudomonas aeruginosa [10] was > 64 µM in each case. Also, the result in the assay on Pseudomonas aeruginosa [1], in the assay on Pseudomonas aeruginosa [3] and in the assay on Pseudomonas aeruginosa [7] was inactive. The result in the assay on Pseudomonas aeruginosa [2], in the assay on Pseudomonas aeruginosa [4], in the assay with Pseudomonas aeruginosa [5] and in the assay on Pseudomonas aeruginosa [6] was Active.

Consider `CC[C@H](C)[C@H](NC(=O)[C@H](CC(C)C)NC(=O)[C@H](CO)NC(=O)COCC(=O)NCCOCCOCCOCCOCCOCCOCCOCCOCCn1cc(CCCC(=O)Nc2c(CNC(=O)c3cccc(O)c3O)cc(CNC(=O)c3cccc(O)c3O)cc2CNC(=O)c2cccc(O)c2O)nn1)C(=O)N[C@@H](CCCNC(=N)N)C(=O)N[C@H](C(=O)N[C@@H](CO)C(=O)N[C@@H](CCC(N)=O)C(=O)N[C@@H](CC(=O)O)C(=O)N[C@@H](CC(=O)O)C(=O)N[C@@H](CC(C)C)C(=O)N[C@H](C(=O)N[C@@H](CCC(N)=O)C(=O)N[C@@H](CCSC)C(=O)N[C@@H](CO)C(=O)N1CCC[C@H]1C(=O)N[C@@H](CO)C(=O)N[C@H](C(=O)N[C@H](C(=O)N[C@@H](CO)C(=O)N[C@@H](C)C(=O)N[C@@H](C)C(=O)N[C@@H](CCCNC(=N)N)C(=O)N1CCC[C@H]1C(=O)N[C@@H](CCCCN)C(N)=O)[C@@H](C)CC)C(C)C)C(C)C)C(C)C` (X1-SLIRVSQDDLVQMSPSVISAARPK-NH2), for which the MIC in the assay on Pseudomonas aeruginosa [8] and in the assay with Pseudomonas aeruginosa [10] was > 64 µM throughout. Moreover, the outcome with Pseudomonas aeruginosa [1] and in the assay with Pseudomonas aeruginosa [7] was inactive. The outcome in the assay on Pseudomonas aeruginosa [5] and with Pseudomonas aeruginosa [6] was Active.

As for `CC[C@H](C)[C@H](NC(=O)[C@H](CCSC)NC(=O)[C@@H](NC(=O)[C@H](C)NC(=O)CNC(=O)[C@H](CC(C)C)NC(=O)[C@H](CC(=O)O)NC(=O)[C@@H](NC(=O)[C@H](CO)NC(=O)[C@H](CO)NC(=O)[C@H](CC(=O)O)NC(=O)COCC(=O)NCCOCCOCCOCCOCCOCCOCCOCCOCCn1cc(CCCC(=O)Nc2c(CNC(=O)c3cccc(O)c3O)cc(CNC(=O)c3cccc(O)c3O)cc2CNC(=O)c2cccc(O)c2O)nn1)C(C)C)[C@@H](C)O)C(=O)N[C@H](C(=O)N[C@@H](CO)C(=O)N[C@@H](CC(N)=O)C(=O)N[C@@H](CCC(N)=O)C(=O)N[C@@H](CC(C)C)C(=O)NCC(=O)N[C@H](C(=O)N[C@H](C(=O)N[C@@H](CCCCN)C(N)=O)[C@@H](C)CC)[C@@H](C)O)[C@@H](C)O` (X1-DSSVDLGATMITSNQLGTIK-NH2), the MIC in the assay with Pseudomonas aeruginosa [8] and with Pseudomonas aeruginosa [10] was > 64 µM throughout. In addition, the result in the assay with Pseudomonas aeruginosa [1], in the assay on Pseudomonas aeruginosa [3] and in the assay with Pseudomonas aeruginosa [7] was inactive. Also, the result in the assay with Pseudomonas aeruginosa [2], in the assay with Pseudomonas aeruginosa [4], in the assay on Pseudomonas aeruginosa [5] and in the assay with Pseudomonas aeruginosa [6] was Active.
